Measurements of several laboratories.
Lines come from different studies, so protocols differ.
Target: MAP/microtubule affinity-regulating kinase 3 (MARK3, Homo sapiens, UniProt P27448)

CCOC(=O)c1cc2cc(-c3cc(C(=O)NCc4ccc(C(=O)O)cc4)nn3C)ccc2[nH]1 — remaining binding (cell-free assay, competition with immobilised ligand; 0.1 µM): 93%
COc1cc2ncnc(Nc3ccc(Oc4ccccc4)c(C)c3C)c2cc1OC — inhibition (enzyme activity, inhibitor; 1 µM): -4%
C[C@H](NC(=O)c1cnc2n1[C@](C)(Cc1ccc(C#N)cc1)C(=O)N2c1cc(Cl)c(F)c(Cl)c1)C(=O)NC1(c2ccccn2)CC1 — remaining binding (cell-free assay, competition with immobilised ligand; 1 µM): 92%
Cc1nn(CC(F)(F)F)cc1Nc1ncc(C2CC2)c(NCCc2c[nH]cn2)n1 — remaining activity (enzyme activity, inhibitor, radiometric; 1 µM): 96%
CCS(=O)(=O)c1cc2cc(C[C@](O)(CC(C)(C)c3ccc(F)cc3C(N)=O)C(F)(F)F)[nH]c2cn1 — remaining binding (cell-free assay, competition with immobilised ligand; 1 µM): 100%
O=C(NCCCNc1nc(Nc2cccc(CN3CCOCC3)c2)ncc1C1CC1)C1CCC1 — remaining activity (enzyme activity, inhibitor, radiometric; 1 µM): -1%
CC/C(=N\NC(=O)NCc1cccc(O)c1)c1ccc(O)c(C)c1O — inhibition (enzyme activity, inhibitor; 0.1 µM): -16.8%
NS(=O)(=O)c1ccc(CNc2ccnc(Nc3cccc(CN4CCOCC4)c3)n2)cc1 — remaining activity (enzyme activity, inhibitor, radiometric; 1 µM): 113%
O=C1Nc2ccc(Cl)cc2C1=Cc1cc(Cl)c(O)c(Cl)c1 — remaining signal (cell-free assay; 0.5 µM): 81.1%
O=C(NCCCNc1nc(Nc2cccc(NC(=O)N3CCCC3)c2)ncc1C1CC1)C1CCC1 — remaining activity (enzyme activity, inhibitor, radiometric; 1 µM): 0%
CSc1cccnc1N1CCN(Cc2nc3ccccc3[nH]2)CC1 — remaining binding (cell-free assay, competition with immobilised ligand; 1 µM): 98%
c1ccc(CNc2nc(N3CCOc4ccccc43)nc3c2CCCC3)cc1 — inhibition (target engagement in cells, inhibitor, chemoproteomics; 20 mM): 3%
FC(F)(F)Oc1cccc(-c2cnc3ccc(-c4ccncc4)nn23)c1 — activity vs control (enzyme activity, inhibitor, radiometric; 5 µM): 95%
COc1ccc(COc2ccc(Cc3cnc(N)nc3N)cc2OC)cc1 — remaining signal (cell-free assay; 0.5 µM): 103%
C[C@H](c1ccnc(Nc2nc3ccc(-c4cc(N(C)C)ncn4)cc3[nH]2)c1)N1CCN(C(=O)CC(F)(F)F)CC1 — remaining binding (cell-free assay, competition with immobilised ligand; 0.1 µM): 100%
N#CCCc1ccc2c(c1)-c1[nH]c3ccc([N+](=O)[O-])cc3c1CC(=O)N2 — remaining signal (cell-free assay; 0.5 µM): 67.3%
Nc1ncnc2occ(-c3ccc(NC(=O)Nc4cc(C(F)(F)F)ccc4F)cc3)c12 — remaining signal (cell-free assay, inhibitor; 20 µM): 15%
CN(C)C(=O)Cn1cc(-c2nc(C3(c4ccc(-c5cnc(N)nc5)cc4)CC3)no2)cn1 — remaining binding (cell-free assay, competition with immobilised ligand; 1 µM): 100%
NS(=O)(=O)c1ccc(CNc2nc(Nc3cccc(CN4CCOCC4)c3)ncc2C2CC2)cc1 — remaining activity (enzyme activity, inhibitor, radiometric; 1 µM): 109%
O=C(CSc1nc2nccnc2c(=O)n1CCc1ccccc1)Nc1nccs1 — inhibition (enzyme activity, inhibitor; 10 µM): 7%
NS(=O)(=O)c1ccc(CNc2nc(Nc3cccc(NC(=O)N4CCCC4)c3)ncc2Br)cc1 — remaining activity (enzyme activity, inhibitor, radiometric; 1 µM): 63%
COc1cccc2c(NCc3ccccc3)nc(-n3c(N)nc4ccccc43)nc12 — inhibition (target engagement in cells, inhibitor, chemoproteomics; 20 mM): -1%
Cc1cc(NC(=O)c2cccc(S(F)(F)(F)(F)F)c2)cc(-n2ccn3nc(-c4cccnc4)cc23)c1 — remaining binding (cell-free assay, competition with immobilised ligand; 1 µM): 100%
Cc1nn(CC(F)(F)F)cc1Nc1ncc(Br)c(NCCc2cnc[nH]2)n1 — remaining activity (enzyme activity, inhibitor, radiometric; 1 µM): 68%
O=C(NS(=O)(=O)c1ccc(NCC2CCOCC2)c([N+](=O)[O-])c1)c1ccc(N2CCN(Cc3ccc(C(F)(F)F)cc3-c3ccc(Cl)cc3)CC2)cc1Oc1cnc2[nH]ccc2c1 — remaining binding (cell-free assay, competition with immobilised ligand; 1 µM): 100%
CCN(CC)CCNC(=O)c1c(C)[nH]c(/C=C2\C(=O)Nc3ccc(F)cc32)c1C — remaining signal (cell-free assay; 0.5 µM): 30.4%
Cc1nn(CC(F)(F)F)cc1Nc1nccc(NCCc2cnc[nH]2)n1 — remaining activity (enzyme activity, inhibitor, radiometric; 1 µM): 126%
CCCS(=O)(=O)Nc1ccc(F)c(C(=O)c2c[nH]c3ncc(-c4ccc(Cl)cc4)cc23)c1F — inhibition (enzyme activity, inhibitor; 1 µM): < 10%
CN(c1ncccc1CNc1nc(Nc2ccc3c(c2)CC(=O)N3)ncc1C(F)(F)F)S(C)(=O)=O — inhibition (enzyme activity, inhibitor; 1 µM): 83.5%
